≈ marks a conversion by molar mass, not a printed value.
How the values were obtained:
Escherichia coli [1] = assay: Antimicrobial activity against Escherichia coli DH10B harboring beta-lactamase KPC-2 T237K mutant by agar dilution method; format: functional; conditions: K-12 DH10B
Method in brief: (§1)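 LB agar dilution MICs followed CLSI criteria, with inocula applied by Steers replicator. […] Piperacillin-tazobactam was tested at an 8:1 ratio. Wild-type and mutant blaKPC-2 were carried on pBC SK(+), or wild type on pBR322-catI, in E. coli DH10B.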

Escherichia coli [2] = assay: Antimicrobial activity against Escherichia coli DH10B harboring beta-lactamase KPC-2 T237G mutant by agar dilution method; format: functional; conditions: K-12 DH10B; method in brief: as §1
Escherichia coli [3] = assay: Antimicrobial activity against Escherichia coli DH10B by agar dilution method; format: functional; conditions: K-12 DH10B; method in brief: as §1
Escherichia coli [4] = assay: Antimicrobial activity against Escherichia coli DH10B harboring beta-lactamase KPC-2 T237W mutant by agar dilution method; format: functional; conditions: K-12 DH10B; method in brief: as §1
Escherichia coli [5] = assay: Antimicrobial activity against Escherichia coli DH10B harboring plasmid pBR322-catI carrying beta-lactamase KPC-2 by agar dilution method; format: functional; conditions: K-12 DH10B; method in brief: as §1
Escherichia coli [6] = assay: Antimicrobial activity against Escherichia coli DH10B harboring beta-lactamase KPC-2 T237Q mutant by agar dilution method; format: functional; conditions: K-12 DH10B; method in brief: as §1
Escherichia coli [7] = assay: Antimicrobial activity against Escherichia coli DH10B harboring beta-lactamase KPC-2 T237S mutant by agar dilution method; format: functional; conditions: K-12 DH10B; method in brief: as §1
Escherichia coli [8] = assay: Antimicrobial activity against Escherichia coli DH10B harboring beta-lactamase KPC-2 T237D mutant by agar dilution method; format: functional; conditions: K-12 DH10B; method in brief: as §1
Escherichia coli [9] = assay: Antimicrobial activity against Escherichia coli DH10B harboring beta-lactamase KPC-2 T237E mutant by agar dilution method; format: functional; conditions: K-12 DH10B; method in brief: as §1
Escherichia coli [10] = assay: Antimicrobial activity against Escherichia coli DH10B harboring beta-lactamase KPC-2 T237R mutant by agar dilution method; format: functional; conditions: K-12 DH10B; method in brief: as §1
Escherichia coli [11] = assay: Antimicrobial activity against Escherichia coli DH10B harboring beta-lactamase KPC-2 T237H mutant by agar dilution method; format: functional; conditions: K-12 DH10B; method in brief: as §1
Escherichia coli [12] = assay: Antimicrobial activity against Escherichia coli DH10B harboring plasmid pBC SK(+) carrying wild type beta-lactamase KPC-2 by agar dilution method; format: functional; conditions: K-12 DH10B; method in brief: as §1
Escherichia coli [13] = assay: Antimicrobial activity against Escherichia coli DH10B harboring beta-lactamase KPC-2 T237N mutant by agar dilution method; format: functional; conditions: K-12 DH10B; method in brief: as §1
Escherichia coli [14] = assay: Antimicrobial activity against Escherichia coli DH10B harboring beta-lactamase KPC-2 T237F mutant by agar dilution method; format: functional; conditions: K-12 DH10B; method in brief: as §1
Escherichia coli [15] = assay: Antimicrobial activity against Escherichia coli DH10B harboring plasmid […] by agar dilution method; format: functional; conditions: K-12 DH10B; method in brief: as §1
Escherichia coli [16] = assay: Antimicrobial activity against Escherichia coli DH10B harboring beta-lactamase KPC-2 T237Y mutant by agar dilution method; format: functional; conditions: K-12 DH10B; method in brief: as §1
Escherichia coli [17] = assay: Antimicrobial activity against Escherichia coli DH10B harboring beta-lactamase KPC-2 T237L mutant by agar dilution method; format: functional; conditions: K-12 DH10B; method in brief: as §1
Escherichia coli [18] = assay: Antimicrobial activity against Escherichia coli DH10B harboring beta-lactamase KPC-2 T237A mutant by agar dilution method; format: functional; conditions: K-12 DH10B; method in brief: as §1
Escherichia coli [19] = assay: Antimicrobial activity against Escherichia coli DH10B harboring beta-lactamase KPC-2 T237C mutant by agar dilution method; format: functional; conditions: K-12 DH10B; method in brief: as §1
Escherichia coli [20] = assay: Antimicrobial activity against Escherichia coli DH10B harboring beta-lactamase KPC-2 T237M mutant by agar dilution method; format: functional; conditions: K-12 DH10B; method in brief: as §1
Escherichia coli [21] = assay: Antimicrobial activity against Escherichia coli DH10B harboring beta-lactamase KPC-2 T237V mutant by agar dilution method; format: functional; conditions: K-12 DH10B; method in brief: as §1
Escherichia coli [22] = assay: Antimicrobial activity against Escherichia coli DH10B harboring beta-lactamase KPC-2 T237P mutant by agar dilution method; format: functional; conditions: K-12 DH10B; method in brief: as §1
Escherichia coli [23] = assay: Antimicrobial activity against Escherichia coli DH10B harboring beta-lactamase KPC-2 T237I mutant by agar dilution method; format: functional; conditions: K-12 DH10B; method in brief: as §1
Klebsiella pneumoniae [24] = assay: Antimicrobial activity against Klebsiella pneumoniae 1534 expressing beta-lactamase KPC-2 by agar dilution method; format: functional
Method in brief: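 MICs were determined by LB agar dilution following CLSI criteria, with a Steers replicator. […] Piperacillin-tazobactam was kept at an 8:1 ratio.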

Klebsiella pneumoniae [25] = assay: Selectivity index, Ratio of Kcat/Km for Klebsiella pneumoniae 1534 beta-lactamase KPC-2 T237S mutant to ratio of Kcat/Km for Klebsiella pneumoniae 1534 beta-lactamase KPC-2 by spectrophotometric analysis
Method in brief: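 Kinetics used purified enzymes in 10 mM PBS, pH 7.4, room temperature, with 10 nM enzyme and substrate in excess. Km and Vmax came from a Michaelis-Menten fit. kcat/Km of the variant was compared with wild type as ΔΔG = −RT ln of the kcat/Km ratio.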

Klebsiella pneumoniae [26] = assay: Activity of Klebsiella pneumoniae 1534 beta-lactamase KPC-2 T237A mutant by spectrophotometric analysis
Method in brief: (§2)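 Purified KPC-2 variant enzymes (periplasmic lysate from E. coli, preparative isoelectric focusing). Hydrolysis followed by diode-array spectrophotometry in 10 mM PBS, pH 7.4, room temperature. Enzyme at 10 nM with substrate in molar excess for pseudo-first-order conditions. Vmax and Km came from a nonlinear least-squares Michaelis-Menten fit.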

Klebsiella pneumoniae [27] = assay: Activity of Klebsiella pneumoniae 1534 beta-lactamase KPC-2 T237S mutant by spectrophotometric analysis; method in brief: as §2
Klebsiella pneumoniae [28] = assay: Ratio of Kcat/Km for Klebsiella pneumoniae 1534 beta-lactamase KPC-2 T237S mutant by spectrophotometric analysis; method in brief: as §2

| SMILES | MIC (Escherichia coli [1]) [µg/mL] | MIC (Escherichia coli [2]) [µg/mL] | MIC (Escherichia coli [3]) [µg/mL] | MIC (Escherichia coli [4]) [µg/mL] | MIC (Escherichia coli [5]) [µg/mL] | MIC (Escherichia coli [6]) [µg/mL] | MIC (Escherichia coli [7]) [µg/mL] | MIC (Escherichia coli [8]) [µg/mL] | MIC (Escherichia coli [9]) [µg/mL] | MIC (Escherichia coli [10]) [µg/mL] | MIC (Escherichia coli [11]) [µg/mL] | MIC (Escherichia coli [12]) [µg/mL] | MIC (Escherichia coli [13]) [µg/mL] | MIC (Escherichia coli [14]) [µg/mL] | MIC (Escherichia coli [15]) [µg/mL] | MIC (Escherichia coli [16]) [µg/mL] | MIC (Escherichia coli [17]) [µg/mL] | MIC (Escherichia coli [18]) [µg/mL] | MIC (Escherichia coli [19]) [µg/mL] | MIC (Escherichia coli [20]) [µg/mL] | further results |
| --- | --- | --- | --- | --- | --- | --- | --- | --- | --- | --- | --- | --- | --- | --- | --- | --- | --- | --- | --- | --- | --- |
| C[C@@H](O)[C@H]1C(=O)N2C(C(=O)O)=C(S[C@@H]3CN[C@H](C(=O)Nc4cccc(C(=O)O)c4)C3)[C@H](C)[C@H]12 | 0.06 (≈ 0.126 µM) | 0.06 (≈ 0.126 µM) | 0.06 (≈ 0.126 µM) | 0.06 (≈ 0.126 µM) | 2 (≈ 4.21 µM) | 0.06 (≈ 0.126 µM) | 0.5 (≈ 1.05 µM) | 0.06 (≈ 0.126 µM) | 0.06 (≈ 0.126 µM) | 0.06 (≈ 0.126 µM) | 0.06 (≈ 0.126 µM) | 0.25 (≈ 0.526 µM) | 0.06 (≈ 0.126 µM) | 0.06 (≈ 0.126 µM) | 0.06 (≈ 0.126 µM) | 0.06 (≈ 0.126 µM) | 0.06 (≈ 0.126 µM) | 0.06 (≈ 0.126 µM) | 0.06 (≈ 0.126 µM) | 0.06 (≈ 0.126 µM) | MIC (Escherichia coli [21]): 0.06 µg/mL (≈ 0.126 µM); MIC (Escherichia coli [22]): 0.06 µg/mL (≈ 0.126 µM); MIC (Escherichia coli [23]): 0.06 µg/mL (≈ 0.126 µM); MIC (Klebsiella pneumoniae [24]): 8 µg/mL (≈ 16.8 µM) |
| CO/N=C(\C(=O)N[C@@H]1C(=O)N2C(C(=O)O)=C(COC(C)=O)CS[C@H]12)c1csc(N)n1 [CEFOTAXIME] | 0.06 (≈ 0.132 µM) | 0.06 (≈ 0.132 µM) | 0.06 (≈ 0.132 µM) | 0.06 (≈ 0.132 µM) | 8 (≈ 17.6 µM) | 0.06 (≈ 0.132 µM) | 1 (≈ 2.2 µM) | 0.125 (≈ 0.274 µM) | 0.06 (≈ 0.132 µM) | 0.06 (≈ 0.132 µM) | 0.06 (≈ 0.132 µM) | 2 (≈ 4.39 µM) | 0.06 (≈ 0.132 µM) | 0.06 (≈ 0.132 µM) | 0.06 (≈ 0.132 µM) | 0.06 (≈ 0.132 µM) | 0.06 (≈ 0.132 µM) | 0.06 (≈ 0.132 µM) | 0.06 (≈ 0.132 µM) | 0.06 (≈ 0.132 µM) | fold change (FC) (Klebsiella pneumoniae [25]): 2.7; kcat (Klebsiella pneumoniae [26]): < 0.1 s⁻¹; Km (Klebsiella pneumoniae [27]): 168 µM; kcat (Klebsiella pneumoniae [27]): 43 s⁻¹; kcat/Km (Klebsiella pneumoniae [28]): 260000 M⁻¹ s⁻¹; MIC (Escherichia coli [21]): 0.06 µg/mL (≈ 0.132 µM); MIC (Escherichia coli [22]): 0.06 µg/mL (≈ 0.132 µM); MIC (Escherichia coli [23]): 0.06 µg/mL (≈ 0.132 µM); MIC (Klebsiella pneumoniae [24]): 16 µg/mL (≈ 35.1 µM) |
